Experimental data: ChEMBL document CHEMBL1124784, “Synthesis and bioactivity of a new class of rigid glutamate analogues. Modulators of the N-methyl-D-aspartate receptor” (1990)
Several values for one entry are separate records, joined by “and”; a condition that tells them apart may be missing. Identical values can stand only once.

Experiments:
[1] = system: Cerebellar granule neurone; experiment: Influx of calcium in Cerebellar Granule Cells of rat after 10 min of incubation with compound and 10 uM glutamate; type: functional
Procedure, shortened: (§1)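 Cerebellar granule cells preincubated 15 min with 50 μM azetidine, then 10 min without (basal) or with 10 μM glutamate or 10 μM aspartate; 45Ca2+ influx measured. Percent stimulation relative to agonist alone (100%) after subtracting respective basal values; means ± SEM of four experiments.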

[2] = system: Cerebellar granule neurone; experiment: Influx of calcium in Cerebellar Granule Cells of rat after 10 min of incubation with compound; type: functional; procedure, shortened: as §1
[3] = system: Cerebellar granule neurone; experiment: Stimulation caused by Glutamate in Cerebellar Granule Cells over basal stimulation; type: functional, Rattus norvegicus; procedure, shortened: as §1
[4] = system: Cerebellar granule neurone; experiment: Influx of calcium in Cerebellar Granule Cells of rat after 10 min of incubation with compound and 10 uM aspartate; type: functional; procedure, shortened: as §1
[5] = system: Cerebellar granule neurone; experiment: Stimulation caused by aspartate in Cerebellar Granule Cells over basal stimulation; type: functional, Rattus norvegicus; procedure, shortened: as §1
[6] = species: Rattus norvegicus; experiment: Effect on fractional [3H]GABA release from rat forebrain neurons in culture in the presence of 100 uM CGS 19755
[7] = species: Rattus norvegicus; experiment: Effect on fractional [3H]GABA release from rat forebrain neurons in culture; type: functional
Procedure, shortened: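 Embryonic rat forebrain neurons cultured 8–9 days, loaded with 1 μCi/mL [3H]GABA 60–90 min at 37 °C, washed eight times at 5 min intervals in Mg2+-free HEPES saline, then agonist added; CGS 19755 (100 μM) where used added 5 min before. Evoked efflux minus basal, as fraction of remaining cell tritium (SDS-solubilized); 4–6 wells.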

[8] = system: Cerebellar granule neurone; experiment: Stimulation caused by Aspartate in Cerebellar Granule Cells at 50 uM concentration in presence of 1 uM glutamate; type: functional, Rattus norvegicus
Procedure, shortened: (§2)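 Rat cerebellar granule cells (8-day-old rats), cultured 8–9 days; HEPES saline pH 7.35 with 1.3 mM CaCl2, 45CaCl2 tracer 10 min, then azetidine 50 μM 15 min at 37 °C, then agonist 10 min. Kainate/quisqualate media held 1 mM MgCl2 and 10 μM CPP. Choline/EGTA wash stop; 45Ca uptake per mg protein.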

[9] = system: Cerebellar granule neurone; experiment: Ability to induce calcium uptake in cerebellar granule cells was determined at 50 uM concentration in presence of 50 uM NMDA (control = 91+/-6.5); type: functional, Rattus norvegicus; procedure, shortened: as §2
[10] = system: Cerebellar granule neurone; experiment: Stimulation caused by Aspartate in Cerebellar Granule Cells at 50 uM concentration in presence of 10 uM aspartate
[11] = system: Cerebellar granule neurone; experiment: Ability to induce calcium uptake in cerebellar granule cells was determined at 50 uM concentration (control= 16+/-1.5); type: functional, Rattus norvegicus; procedure, shortened: as §2
[12] = system: Cerebellar granule neurone; experiment: Ability to induce calcium uptake in cerebellar granule cells was determined at 50 uM concentration in presence of 1 uM glutamate (control= 39+/-3.8); type: functional, Rattus norvegicus; procedure, shortened: as §2
[13] = system: Cerebellar granule neurone; experiment: Stimulation caused by Aspartate in Cerebellar Granule Cells at 50 uM concentration in presence of 50 uM NMDA; type: functional, Rattus norvegicus; procedure, shortened: as §2
[14] = system: Cerebellar granule neurone; experiment: Stimulation caused by Aspartate in Cerebellar Granule Cells at 50 uM concentration; type: functional, Rattus norvegicus; procedure, shortened: as §2
[15] = system: Cerebellar granule neurone; experiment: Stimulation caused by Aspartate in Cerebellar Granule Cells at 50 uM concentration in presence of 10 uM CPP; type: functional, Rattus norvegicus; procedure, shortened: as §2
[16] = system: Cerebellar granule neurone; experiment: Ability to induce calcium uptake in cerebellar granule cells was determined at 50 uM concentration in presence of 100 uM kainate (control = 56+/-3.7); type: functional, Rattus norvegicus; procedure, shortened: as §2
[17] = system: Cerebellar granule neurone; experiment: Ability to induce calcium uptake in cerebellar granule cells was determined at 50 uM concentration in presence of 10 uM aspartate (control = 43+/-2.9)
[18] = system: Cerebellar granule neurone; experiment: Ability to induce calcium uptake in cerebellar granule cells was determined at 50 uM concentration in presence of 10 uM CPP (control= 5.4+/-0.3); type: functional, Rattus norvegicus; procedure, shortened: as §2
[19] = system: Cerebellar granule neurone; experiment: Stimulation caused by Aspartate in Cerebellar Granule Cells at 50 uM concentration in presence of 100 uM kainate; type: functional, Rattus norvegicus; procedure, shortened: as §2
[20] = system: Cerebellar granule neurone; experiment: Ability to induce calcium uptake in cerebellar granule cells was determined at 50 uM concentration in presence of 100 uM quisqualate (control=15+/-1.2); type: functional, Rattus norvegicus; procedure, shortened: as §2
[21] = system: Cerebellar granule neurone; experiment: Stimulation caused by Aspartate in Cerebellar Granule Cells at 50 uM concentration in presence of 100 uM quisqualate; type: functional, Rattus norvegicus; procedure, shortened: as §2

## CC(C)(C)OC(=O)[C@@H]1C[C@@H](C(=O)O)N1
[1]
  Influx: 51 nM/mg
[2]
  Influx: 16 nM/mg
[3]
  Stimulation: 97%

## CCCCCCN1[C@@H](C(=O)O)C[C@H]1C(=O)O
[2]
  Influx: 16 nM/mg

## CC(=O)N1[C@@H](C(=O)O)C[C@H]1C(=O)O
[2]
  Influx: 16 nM/mg

## COC(=O)[C@@H]1C[C@@H](C(=O)OC(C)(C)C)N1
[1]
  Influx: 52 nM/mg
[2]
  Influx: 15 nM/mg
[3]
  Stimulation: 105%

## O=C(O)[C@@H]1CCN1
[4]
  Influx: 44.5 nM/mg
[5]
  Stimulation: 105%
[2]
  Influx: 16 nM/mg

## NC(=O)[C@@H]1C[C@H](C(=O)O)N1
[2]
  Influx: 20 nM/mg

## CN[C@H](CC(=O)O)C(=O)O [N-METHYL-D-ASPARTIC ACID (NMDA)]
[6]
  Release: 0.09%
[7]
  Release: 0.73%

## C=C(C)[C@H]1CN[C@H](C(=O)O)[C@H]1CC(=O)O [KAINIC ACID]
[6]
  Release: 2.63%
[7]
  Release: 2.65%

## O=C(O)[C@H]1C[C@@H](C(=O)O)N1Cc1ccccc1
[2]
  Influx: 15 nM/mg

## COC(=O)[C@@H]1C[C@H](C(=O)OC)N1
[2]
  Influx: 19 nM/mg

## NC(=O)[C@@H]1C[C@H](C(N)=O)N1
[2]
  Influx: 15 nM/mg

## O=C(O)[C@@H]1C[C@H](C(=O)O)N1
[8]
  Stimulation: 268%
[1]
  Influx: 92 nM/mg
[9]
  Influx: 136 nM/mg
[10]
  Stimulation: 193%
[11]
  Influx: 23 nM/mg
[12]
  Influx: 85 nM/mg
[13]
  Stimulation: 151%
[14]
  Stimulation: 144%
[15]
  Stimulation: 91%
[16]
  Influx: 52 nM/mg
[17]
  Influx: 75 nM/mg
[18]
  Influx: 4.9 nM/mg
[19]
  Stimulation: 93%
[4]
  Influx: 68 nM/mg
[20]
  Influx: 15 nM/mg
[6]
  Release: -0.08%
[5]
  Stimulation: 175%
[2]
  Influx: 25 nM/mg and 21 nM/mg
[21]
  Stimulation: 100%
[7]
  Release: 1.04%
[3]
  Stimulation: 186%

## O=C(O)[C@@H]1C[C@@H](C(=O)O)N1
[1]
  Influx: 52 nM/mg
[2]
  Influx: 14 nM/mg
[3]
  Stimulation: 106%

## CC(C)(C)OC(=O)[C@H]1C[C@@H](C(=O)O)N1
[1]
  Influx: 67 nM/mg
[4]
  Influx: 52 nM/mg
[5]
  Stimulation: 136%
[2]
  Influx: 15 nM/mg
[3]
  Stimulation: 144%

## O=C(O)[C@H]1C[C@@H](CO)N1
[4]
  Influx: 58 nM/mg
[2]
  Influx: 19 nM/mg

## COC(=O)[C@H]1C[C@@H](C(=O)OC(C)(C)C)N1
[1]
  Influx: 54 nM/mg
[4]
  Influx: 43 nM/mg
[5]
  Stimulation: 107%
[2]
  Influx: 14 nM/mg
[3]
  Stimulation: 111%

## COC(=O)[C@H]1C[C@@H](C(=O)O)N1
[2]
  Influx: 18 nM/mg
